# Source: PubChem (several laboratories)
# UPR CHOP act – activators of apoptotic arm of unfolded protein response (CHOP). 330,000 compounds, 0.34% hits. CHO-CHOP luciferase reporter, UPR activation, luminescence; percent of tunicamycin response over DMSO baseline. AID 449763. activation, % at 10 µM;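 active means at 10 µM dose, activation of 40% or more, normalized to positive control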
#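 System: CHO-CHOP luciferase reporter cell line; amount: 500 cells/well; buffer or medium: F12 medium containing 10% fetal bovine serum; incubation: 6 h compound exposure at 37 °C after overnight seeding; measured by: luciferase luminescence after 10 min with Steady-Glo reagent; evaluation: % reporter activation, DMSO baseline versus tunicamycin full activation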
# CHOP inhibitor – inhibitors of CHOP induction in ER stress response. CHO-K1 CHOP-promoter luciferase, tunicamycin-induced, 15-18 h. inhibition, % at 10 µM. 220,000 compounds, 3.8% hits. AID 2732;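 active means compounds that reduced the stress-induced luciferase reporter signal by more than about 70% of percent inhibition, limit read from the data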
# 697 NFkB inh – inhibitors of the PMA/ionomycin-induced NF-kB reporter in 697 B cells | 697 B-cell NF-kB luciferase reporter, 16 h | inhibition, % at 4 µM | 330,000 compounds, 0.33% hits | AID 435022; in the data active means inhibition above about 35%
# Jurkat NFkB inh – lowers PMA/ionomycin-induced NF-kB signal in Jurkat cells; PMA/ionomycin-induced NF-kB luciferase reporter, luminescence; 330,000 compounds, 0.53% hits; inhibition, % at 4 µM; in the data active means inhibition above about 50%
# UPR XBP1 act – activators of adaptive arm of unfolded protein response (XBP1); CHO-XBP1 luciferase reporter, IRE1-XBP1 UPR activation, luminescence; percent of tunicamycin response, DMSO as zero; activation, % at 20 µM; 330,000 compounds, 0.33% hits;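 active means versus positive control, 20 µM dose yields 30% or more activation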
#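 Material: CHO-XBP1 cells stably carrying IRE1-XBP1-driven luciferase reporter / Amount: 1000 cells per well / Compound: 20 µM, 1% DMSO / Times: 6 h treatment, 37 °C / Detection: luciferase luminescence / Measure: % activation of reporter signal versus tunicamycin and DMSO controls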
# CHOP inh conf – confirmation of CHOP induction inhibitors; shares compounds with CHOP inhibitor; CHO-CHOP promoter luciferase reporter, tunicamycin-induced, luminescence; inhibition, % at 10 µM; 2,100 compounds, 45% hits;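 active means mean of three repeat readings of reporter signal inhibition above a set limit, cut at about 70% in these data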
# Hits are given with their value; n = inactive; x = not tested or not shown. The entries come from a sample that favours hits as a whole.
SMILES,UPR CHOP act,CHOP inhibitor,697 NFkB inh,Jurkat NFkB inh,UPR XBP1 act,CHOP inh conf
N#Cc1nccnc1S(=O)(=O)c1cccs1,n,107,n,n,n,105
Nn1c(Nc2ccccc2)nc2sc3c(c2c1=O)CCC3,x,96,x,x,x,n
Cc1ccc2c(C)nc(Nc3nc(CSc4nc5ccccc5[nH]4)cc(=O)[nH]3)nc2c1,n,104,n,n,n,106
COc1ccc(C(=O)NC(=S)NC(C)(C)C)cc1Br,n,106,n,n,n,n
CCOC(=O)c1[nH]ncc1CN1CCN(Cc2ccc(C)cc2)C(CCO)C1 (centres undefined),n,n,n,n,n,x
CN(C)CCCN(CCCN(C)C)C(=S)Nc1ccc(S(=O)(=O)N2CCOCC2)cc1,n,n,n,n,n,x
CCc1nnc(NC(=O)c2ccc(S(=O)(=O)N3CCN(Cc4ccccc4)CC3)cc2)s1,n,97,n,n,n,n
CCOc1ccc(CCNc2ccc3nnc(-c4ccccc4)n3n2)cc1OCC,n,97,n,n,n,n
COc1ccc(N=CC2=C(O)c3ccccc3C2=O)c(OC)c1,n,100,n,n,n,133
Cc1cc(S(=O)(=O)Nc2ccc3ccccc3c2)c(C)s1,n,111,n,n,n,n
COc1ccc(N2CCN(C(=O)Cc3ccc(Br)cc3)CC2)cc1,n,n,n,n,n,x
Cc1ccc(N2CC(C(=O)Nc3nc4ccc(S(C)(=O)=O)cc4s3)CC2=O)cc1C (centres undefined),n,x,n,n,n,x
O=[N+]([O-])c1ccc(C(=S)N2CCN(c3ccc(F)cc3)CC2)cc1,n,n,n,n,n,x
Cc1nnc(NC(=O)C2COc3ccccc3O2)s1 (centres undefined),n,n,n,n,n,x
CCN(CC)c1ccc(/C=N/NC(=O)c2cccc(S(=O)(=O)Nc3ccccc3OC)c2)cc1,n,n,n,n,n,x
COCCOC(=O)c1cc(C(=O)c2cc(Cl)ccc2O)coc1=N,n,n,n,n,n,x
Cc1ccc(S(=O)(=O)N/N=C\c2cn(-c3ccccc3)nc2-c2ccccc2)cc1,n,97,n,n,n,n
COc1cc2[nH]c(=O)n(CCC(=O)N3CCN(c4cc(Cl)ccc4C)CC3)c(=O)c2cc1OC,n,104,n,n,n,n
CCCC1=[N+](CC(=O)c2ccc(C)cc2)CCn2cccc21,n,n,n,n,n,x
CCOC(=O)Cc1nnc2c(Nc3ccc(Cl)cc3)nc3nonc3n12,n,105,n,n,n,n
O=C(COc1ccc(Cl)cc1Cl)Nc1ccccn1,n,100,n,n,n,92
Cc1ccc(NCC(=O)N/N=C/c2cccc(Oc3ccccc3)c2)cc1,n,101,n,n,n,85
O=c1[nH]c2ccc(Cl)cc2c(-c2ccccc2)c1SC(=S)N1CCOCC1,n,99,n,n,n,n
Cc1[nH]nc(N=CC2=C(O)CC(c3ccco3)CC2=O)c1-c1ccc(Cl)cc1 (centres undefined),n,105,n,n,n,80
CC(=O)N1c2ccc(S(=O)(=O)N3CCC(C(=O)Nc4ccc(C)cn4)CC3)cc2CC1C (centres undefined),n,x,n,n,n,x
SMILES,UPR CHOP act,CHOP inhibitor,697 NFkB inh,Jurkat NFkB inh,UPR XBP1 act,CHOP inh conf
Cc1ccc(S(=O)(=O)/N=C2/C=C(Sc3ncn[nH]3)C(=O)c3ccccc32)cc1,x,108,x,x,x,108
CC1CCCN(C(=O)CSc2nnc3ccccn23)C1 (centres undefined),n,x,n,n,n,x
FC(F)(F)c1cccc(NC(=S)N2CCN(c3cccc(C(F)(F)F)c3)CC2)c1,n,107,n,n,n,116
COc1ccc(-c2cnn3c4c(c(C)nc23)CCN4C(C)C)cc1OC,n,n,n,n,n,x
Cc1c(C(=O)OCC(=O)N2CC(=O)Nc3ccccc32)oc2ccc(Br)cc12,n,104,n,n,n,n
Cc1cccc(NC(=O)C2(C)CC3c4ccccc4C2c2ccccc23)c1 (centres undefined),n,103,n,n,n,n
COc1ccc2nc3ccccc3nc2c1NC(=O)c1ccc(Cl)cc1,n,n,n,n,n,x
COc1ccc(C(=O)NCCNc2nc3ccc(C)cc3cc2C#N)cc1,n,x,n,n,n,x
CCn1c(/C=C/c2ccccc2Cl)nc2ccccc2c1=O,n,x,n,n,n,x
CSC(SC)=C(C#N)C(=O)c1ccccc1,n,107,n,n,n,102
Cc1ccc(NC(=O)COC(=O)C2CC3CCCC(C2)C3=O)c([N+](=O)[O-])c1 (centres undefined),n,x,n,n,n,x
CCOc1ccc(C2C=C(c3ccc(C)cc3)Nc3nnnn32)cc1 (centres undefined),n,107,n,n,n,77
Cn1c(=O)[nH]c(=O)c2[nH]c(N(Cc3ccccc3)Cc3ccccc3)nc21,n,111,n,n,n,114
O=C1c2cccc3c([N+](=O)[O-])ccc(c23)C(=O)N1c1ccccn1,n,101,n,n,n,84
Cc1cc(C(=O)COC(=O)c2ccccc2O)c(C)n1Cc1cccs1,n,109,n,n,n,111
Cc1ccc(C(C)C)c(OCc2ccc(C(=O)N/N=C/c3ccc(C(=O)O)cc3)cc2)c1,n,97,n,n,n,n
O=C(CSc1nnc(-c2ccc3c(c2)OCO3)n1-c1ccccc1)c1ccccc1,n,n,n,n,n,x
COc1ccc2c(Cl)c(C(=O)N/N=C/c3ccc4c(c3)OCO4)sc2c1,n,107,n,n,n,n
Cc1csc(NC(=O)CSc2nc3ccccc3c(=O)[nH]2)n1,n,n,n,n,n,x
COc1ccccc1N1C(=O)C2CC(C)=C(C)CC2C1=O (centres undefined),n,n,n,n,n,x
NNc1nc2sc3c(c2c(=O)n1Cc1ccccc1)CCC3,n,n,n,n,n,x
CCCn1c(SCc2nc(N)nc(N3CCCCC3)n2)nc2c1c(=O)n(C)c(=O)n2C,n,n,n,n,n,x
Oc1ccc(/C=N\Nc2cc(N3CCOCC3)nc(N3CCOCC3)n2)c(O)c1,n,n,n,n,n,x
CC(C)(C=O)C1=CC(=O)c2ccccc2C1=O,x,98,x,x,x,n
CCOC(=O)n1c(=O)n(Cc2ccccc2)c2ccccc21,n,n,n,n,n,x
SMILES,UPR CHOP act,CHOP inhibitor,697 NFkB inh,Jurkat NFkB inh,UPR XBP1 act,CHOP inh conf
C=CCSc1nnc(NC(=O)CSc2nc3ccccc3o2)s1,n,n,n,n,n,x
CC/C(=N\Nc1ccccc1[N+](=O)[O-])c1ccc(O)cc1,n,100,n,n,n,n
CC(C)(C)N(Cc1ccccc1)C(=O)COC(=O)C1=NN(c2ccccc2)C(=O)CC1,n,x,n,n,n,x
O=[N+]([O-])c1ccc(NCc2ccc(Cl)cc2)nc1,n,n,n,n,n,x
COc1ccc(-c2ccnc(-c3ccc(O)cc3)n2)cc1,n,n,n,n,n,x
COc1ccc(C=NNc2ccc([N+](=O)[O-])cc2S(=O)(=O)Nc2ccccc2C(=O)O)cc1OC,n,x,n,n,n,x
Cc1csc(NC(=O)CSc2nnc(NC(=O)COc3ccccc3)s2)n1,n,101,n,n,n,n
CCc1ccc(C(=O)COC(=O)C(CCSC)NC(=O)C23CC4CC(CC(C4)C2)C3)cc1 (centres undefined),n,n,n,n,n,x
